The source made the active and inactive calls. The rule behind the calls is not given here.
Legend:
KG-1a [1] = assay: Induction of myeloid differentiation in human KG-1a cells at 20 uM assessed as increase in CD11b mRNA expression measured after 48 hrs by RT-PCR assay; assay type: functional, cell-based
Summary of the method: (§1)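 Cells exposed for 48 h (KG-1a in IMDM/15% FBS; HL-60 and U937 in RPMI/10% FBS). Total RNA extracted, 1 µg reverse transcribed, CD11b quantified by SYBR green real-time PCR normalised to actin. Cycling was 30 cycles of 95 °C, 60 °C and 72 °C, 45 s each. Mean ± s.e. of three independent experiments, compared with untreated control.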

U-937 [2] = assay: Induction of myeloid differentiation in human U-937 cells at 20 uM assessed as increase in CD11b mRNA expression measured after 48 hrs by RT-PCR assay; assay type: functional, cell-based; summary of the method: as §1
HL-60 [3] = assay: Induction of myeloid differentiation in human HL-60 cells at 20 uM assessed as increase in CD11b mRNA expression measured after 48 hrs by RT-PCR assay; assay type: functional, cell-based; summary of the method: as §1
KG-1a [4] = assay: Cytotoxicity against human KG-1a cells assessed as decrease in cell viability measured after 48 hrs by MTT assay; assay type: functional, cell-based
KG-1a [5] = assay: Cytotoxicity against human KG-1a cells assessed as decrease in cell viability measured after 24 hrs by MTT assay; assay type: functional, cell-based
Summary of the method: (§2)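 MTT viability read 24 h after exposure over a low concentration range (0–25 μM for one inhibitor, 0–100 for the other as printed). IC50 was derived for each line. Culture: HL-60 and U937 in RPMI + 10% FBS, KG-1a in IMDM + 15% FBS.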

U-937 [6] = assay: Cytotoxicity against human U-937 cells assessed as decrease in cell viability measured after 48 hrs by MTT assay; assay type: functional, cell-based; settings: U-937, 48 h
U-937 [7] = assay: Cytotoxicity against human U-937 cells assessed as decrease in cell viability measured after 24 hrs by MTT assay; assay type: functional, cell-based; settings: U-937, 24 h; summary of the method: as §2
HL-60 [8] = assay: Cytotoxicity against human HL-60 cells assessed as decrease in cell viability measured after 48 hrs by MTT assay; assay type: functional, cell-based; settings: HL-60, 48 h
HL-60 [9] = assay: Cytotoxicity against human HL-60 cells assessed as decrease in cell viability measured after 24 hrs by MTT assay; assay type: functional, cell-based; settings: HL-60, 24 h; summary of the method: as §2
U-937 [10] = assay: Cytotoxicity against human U-937 cells at 20 nM assessed as decrease in cell viability in combination with 0.5 uM SAHA measured after 24 hrs by MTT assay; assay type: functional
KG-1a [11] = assay: Cytotoxicity against human KG-1a cells at 20 nM assessed as decrease in cell viability in combination with 0.5 uM SAHA measured after 24 hrs by MTT assay; assay type: functional
HL-60 [12] = assay: Cytotoxicity against human HL-60 cells at 20 nM assessed as decrease in cell viability in combination with 0.5 uM SAHA measured after 24 hrs by MTT assay; assay type: functional
KG-1a [13] = assay: Induction of myeloid differentiation in human KG-1a cells at 20 nM assessed as appearance of nuclear segmentation measured after 12 hrs by Liu's staining method; assay type: functional, cell-based
Summary of the method: (§3)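 Cells exposed 12 h were spun onto slides by cytospin. They were stained with Liu's reagent A for 1 min, then reagent B for 2.5 min, and morphology was examined by light microscopy.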

HL-60 [14] = assay: Induction of myeloid differentiation in human HL-60 cells at 20 nM assessed as appearance of nuclear segmentation measured after 12 hrs by Liu's staining method; assay type: functional, cell-based; summary of the method: as §3
KG-1a [15] = assay: Induction of myeloid differentiation in human KG-1a cells at 20 nM assessed as reduction of nucleus to cytoplasm ratio measured after 12 hrs by Liu's staining method; assay type: functional, cell-based; summary of the method: as §3
HL-60 [16] = assay: Induction of myeloid differentiation in human HL-60 cells at 20 nM assessed as reduction of nucleus to cytoplasm ratio measured after 12 hrs by Liu's staining method; assay type: functional, cell-based; summary of the method: as §3
U-937 [17] = assay: Induction of myeloid differentiation in human U-937 cells at 20 nM assessed as decrease in G9a mRNA expression measured after 48 hrs by RT-PCR assay; assay type: functional, cell-based
Summary of the method: (§4)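 Treatment was 48 h. Total RNA (1 µg) was reverse transcribed, then SYBR green real-time PCR was run with actin as internal control: 95 °C 5 min, then 30 cycles of 95 °C/45 s, 60 °C/45 s, 72 °C/45 s. Mean ± s.e. of three independent experiments, compared with untreated control.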

U-937 [18] = assay: Induction of myeloid differentiation in human U-937 cells at 20 nM assessed as decrease in SUV39H1 mRNA expression measured after 48 hrs by RT-PCR assay; assay type: functional, cell-based; summary of the method: as §4
KG-1a [19] = assay: Induction of myeloid differentiation in human KG-1a cells at 20 nM assessed as decrease in G9a mRNA expression measured after 48 hrs by RT-PCR assay; assay type: functional, cell-based; summary of the method: as §4
KG-1a [20] = assay: Induction of myeloid differentiation in human KG-1a cells at 20 nM assessed as decrease in SUV39H1 mRNA expression measured after 48 hrs by RT-PCR assay; assay type: functional, cell-based; summary of the method: as §4
HL-60 [21] = assay: Induction of myeloid differentiation in human HL-60 cells at 20 nM assessed as decrease in G9a mRNA expression measured after 48 hrs by RT-PCR assay; assay type: functional, cell-based; summary of the method: as §4
HL-60 [22] = assay: Induction of myeloid differentiation in human HL-60 cells at 20 nM assessed as decrease in SUV39H1 mRNA expression measured after 48 hrs by RT-PCR assay; assay type: functional, cell-based; summary of the method: as §4
KG-1a [23] = assay: Induction of myeloid differentiation in human KG-1a cells at 20 nM assessed as increase in CD11b mRNA expression measured after 48 hrs by RT-PCR assay; assay type: functional, cell-based; summary of the method: as §4
U-937 [24] = assay: Induction of myeloid differentiation in human U-937 cells at 20 nM assessed as increase in CD11b mRNA expression measured after 48 hrs by RT-PCR assay; assay type: functional, cell-based; summary of the method: as §4
HL-60 [25] = assay: Induction of myeloid differentiation in human HL-60 cells at 20 nM assessed as increase in CD11b mRNA expression measured after 48 hrs by RT-PCR assay; assay type: functional, cell-based; summary of the method: as §4
HL-60 [26] = assay: Induction of myeloid differentiation in human HL-60 cells at 20 nM in combination with 0.5 uM SAHA measured after 12 hrs by Liu's staining method; assay type: functional, cell-based
Summary of the method: (§5)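 Cells received single epigenetic inhibitors or combinations and were collected by cytospin. After Liu's staining (reagent A 1 min, reagent B 2.5 min), differentiated cells were counted under a light microscope. Mean ± s.e. of three independent experiments.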

KG-1a [27] = assay: Induction of myeloid differentiation in human KG-1a cells at 20 nM in combination with 0.5 uM SAHA measured after 12 hrs by Liu's staining method; assay type: functional, cell-based; summary of the method: as §5
U-937 [28] = assay: Induction of myeloid differentiation in human U-937 cells at 20 nM in combination with 0.5 uM SAHA measured after 12 hrs by Liu's staining method; assay type: functional, cell-based; summary of the method: as §5
[29] = target: T1, Histone-lysine N-methyltransferase SUV39H1 (Homo sapiens) (UniProt O43463); settings: U-937, dose 20.0 nM, time 48.0 hrs
T1 sequence (whole entry): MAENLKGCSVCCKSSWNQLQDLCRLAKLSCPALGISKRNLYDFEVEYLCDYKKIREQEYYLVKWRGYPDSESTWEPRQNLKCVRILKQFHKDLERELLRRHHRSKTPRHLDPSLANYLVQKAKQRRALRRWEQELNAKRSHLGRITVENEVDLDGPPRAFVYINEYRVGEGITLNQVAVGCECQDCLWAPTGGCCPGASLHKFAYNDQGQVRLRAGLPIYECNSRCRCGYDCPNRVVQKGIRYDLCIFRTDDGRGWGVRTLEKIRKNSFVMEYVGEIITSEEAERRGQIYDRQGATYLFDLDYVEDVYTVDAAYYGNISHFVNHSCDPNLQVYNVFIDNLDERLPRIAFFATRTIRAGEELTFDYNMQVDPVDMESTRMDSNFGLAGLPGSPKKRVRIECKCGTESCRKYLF

[30] = target: T1, Histone-lysine N-methyltransferase SUV39H1 (Homo sapiens); settings: KG-1a, dose 20.0 nM, time 48.0 hrs
[31] = target: T1, Histone-lysine N-methyltransferase SUV39H1 (Homo sapiens); settings: HL-60, dose 20.0 nM, time 48.0 hrs
[32] = target: T1, Histone-lysine N-methyltransferase SUV39H1 (Homo sapiens); settings: U-937, dose 20.0 nM, time 48.0 hrs; remark: listed apart in the source
[33] = target: T1, Histone-lysine N-methyltransferase SUV39H1 (Homo sapiens); settings: KG-1a, dose 20.0 nM, time 48.0 hrs; remark: listed apart in the source
[34] = target: T1, Histone-lysine N-methyltransferase SUV39H1 (Homo sapiens); settings: HL-60, dose 20.0 nM, time 48.0 hrs; remark: listed apart in the source
[35] = target: T1, Histone-lysine N-methyltransferase SUV39H1 (Homo sapiens); settings: U-937, dose 20.0 nM, time 48.0 hrs; remark: listed apart in the source
[36] = target: T1, Histone-lysine N-methyltransferase SUV39H1 (Homo sapiens); settings: KG-1a, dose 20.0 nM, time 48.0 hrs; remark: listed apart in the source
[37] = target: T1, Histone-lysine N-methyltransferase SUV39H1 (Homo sapiens); settings: HL-60, dose 20.0 nM, time 48.0 hrs; remark: listed apart in the source
[38] = target: T1, Histone-lysine N-methyltransferase SUV39H1 (Homo sapiens); settings: U-937, dose 20.0 nM, time 48.0 hrs; remark: listed apart in the source
[39] = target: T1, Histone-lysine N-methyltransferase SUV39H1 (Homo sapiens); settings: KG-1a, dose 20.0 nM, time 48.0 hrs; remark: listed apart in the source
[40] = target: T1, Histone-lysine N-methyltransferase SUV39H1 (Homo sapiens); settings: HL-60, dose 20.0 nM, time 48.0 hrs; remark: listed apart in the source

COc1cc2c(NC3CCN(C(C)C)CC3)nc(C3CCCCC3)nc2cc1OCCCN1CCCC1
Activity (KG-1a [1]): inactive | Activity (U-937 [2]): inactive | Activity (HL-60 [3]): inactive | IC50 (KG-1a [4]): 22.4 µM | IC50 (KG-1a [5]): 26.5 µM | IC50 (U-937 [6]): 19.7 µM | IC50 (U-937 [7]): 21.4 µM | IC50 (HL-60 [8]): 23.8 µM | IC50 (HL-60 [9]): 27.4 µM

CN1C(=O)[C@@]23C[C@]4([C@]56C[C@@]78SS[C@@](CO)(C(=O)N7[C@H]5Nc5ccccc56)N(C)C8=O)c5ccccc5N[C@@H]4N2C(=O)[C@]1(CO)SS3.O=C(CCCCCCC(=O)Nc1ccccc1)NO
Activity (U-937 [10]): 20% | Activity (KG-1a [11]): 40% | Activity (HL-60 [12]): 40%

CN1C(=O)[C@@]23C[C@]4([C@]56C[C@@]78SS[C@@](CO)(C(=O)N7[C@H]5Nc5ccccc56)N(C)C8=O)c5ccccc5N[C@@H]4N2C(=O)[C@]1(CO)SS3 [CHAETOCIN]
Activity (U-937 [10]): 20% | Activity (KG-1a [11]): 40% | Activity (HL-60 [12]): 40% | IC50 (KG-1a [4]): 9.5e-05 µM | IC50 (KG-1a [5]): 0.000103 µM | IC50 (U-937 [6]): 8.2e-05 µM | IC50 (U-937 [7]): 9.6e-05 µM | IC50 (HL-60 [8]): 0.000127 µM | IC50 (HL-60 [9]): 0.000153 µM

CN1C(=O)[C@@]23C[C@]4([C@]56C[C@@]78SS[C@@](CO)(C(=O)N7[C@H]5Nc5ccccc56)N(C)C8=O)c5ccccc5N[C@@H]4N2C(=O)[C@]1(CO)SS3
Activity (KG-1a [13]): Active | Activity (HL-60 [14]): Active | Activity (KG-1a [15]): Active | Activity (HL-60 [16]): Active | Activity (U-937 [17]): inactive | Activity (U-937 [18]): inactive | Activity (KG-1a [19]): Active | Activity (KG-1a [20]): Active | Activity (HL-60 [21]): Active | Activity (HL-60 [22]): Active | Activity (KG-1a [23]): Active | Activity (U-937 [24]): Active | Activity (HL-60 [25]): Active | Activity (HL-60 [26]): inactive | Activity (KG-1a [27]): inactive | Activity (U-937 [28]): inactive | inhibition [29]: inactive | inhibition [30]: Active | inhibition [31]: Active | inhibition [32]: inactive | inhibition [33]: Active | inhibition [34]: Active | inhibition [35]: inactive | inhibition [36]: Active | inhibition [37]: Active | inhibition [38]: inactive | inhibition [39]: Active | inhibition [40]: Active
